Data from ChEMBL document CHEMBL1152202, “Synthesis and biological evaluation of helicid analogues as mushroom tyrosinase inhibitors” (Bioorg Med Chem Lett, 2008).
Activity calls are given as the source filed them. The calls are words filed in the database; no cut-off is given here.

Assays:
[1] = biological target: T1, Tyrosinase (Agaricus bisporus, UniProt O42713); assay: Inhibition of mushroom tyrosinase assessed as 3,4-dihydroxy-L-phenylalanine oxidation
T1 sequence (O42713 whole entry): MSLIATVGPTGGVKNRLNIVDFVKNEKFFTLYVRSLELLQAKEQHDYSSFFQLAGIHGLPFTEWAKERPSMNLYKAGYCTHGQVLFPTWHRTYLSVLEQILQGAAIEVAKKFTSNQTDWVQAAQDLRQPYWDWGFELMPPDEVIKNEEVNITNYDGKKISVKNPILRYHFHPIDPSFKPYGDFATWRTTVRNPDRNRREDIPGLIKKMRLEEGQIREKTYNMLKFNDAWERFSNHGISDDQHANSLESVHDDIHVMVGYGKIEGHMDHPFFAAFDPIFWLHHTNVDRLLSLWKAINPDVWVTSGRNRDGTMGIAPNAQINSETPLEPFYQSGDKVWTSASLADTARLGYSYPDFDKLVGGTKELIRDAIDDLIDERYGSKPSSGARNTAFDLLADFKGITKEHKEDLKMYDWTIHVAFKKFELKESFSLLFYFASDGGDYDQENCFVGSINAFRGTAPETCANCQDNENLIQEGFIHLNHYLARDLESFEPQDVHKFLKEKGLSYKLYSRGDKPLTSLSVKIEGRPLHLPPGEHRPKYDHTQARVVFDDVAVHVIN

[2] = biological target: T2, Tyrosinase (Agaricus bisporus) (UniProt O42713); assay: Inhibition of mushroom tyrosinase assessed as 3,4-dihydroxy-L-phenylalanine oxidation at 0.1 mM
T2 sequence (whole entry): T1 sequence (O42713 whole entry)
Summary of the method: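 Mushroom tyrosinase was the enzyme source. Activity was reported as IC50 in mM, with compounds tested up to 3.0 mM, and as percent inhibition at 0.1 mM. Values are means of three separate experiments.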

[3] = tested on: Mus musculus; assay: Toxicity in mouse assessed by autopsy at 1200 mg/kg, po administered as single gavage dose after 20 days; format: organism-based; design: dose 1200 mg/kg, route oral; settings: in vivo, 480 h
Summary of the method: (§1)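 Acute oral toxicity in mice: one 1200 mg/kg dose given by gavage. Clinical symptoms and mortality were followed for 20 days. Animals were autopsied at the end of the 20-day period, and organs were examined for gross changes.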

[4] = tested on: Mus musculus; assay: Toxicity in mouse assessed as mortality at 1200 mg/kg, po administered as single gavage dose after 20 days; format: organism-based; design: dose 1200 mg/kg, route oral; settings: in vivo, 480 h; summary of the method: as §1

| SMILES | IC50 [1] | Activity [2] | inhibition [2] | Activity [3] | Activity [4] |
| --- | --- | --- | --- | --- | --- |
| O=Cc1ccc(O[C@@H]2O[C@H](COC(c3ccccc3)(c3ccccc3)c3ccccc3)[C@@H](O)[C@@H](O)[C@H]2O)cc1 | > 3000 µM | inactive | – | – | – |
| CC1(C)O[C@@H]2[C@H](O)[C@@H](CO)O[C@@H](Oc3ccc(C=O)cc3)[C@@H]2O1 | 620 µM | – | 13% | – | – |
| O=Cc1ccc(O[C@@H]2OC[C@@H](OC(=O)c3ccccc3)[C@@H](OC(=O)c3ccccc3)[C@H]2OC(=O)c2ccccc2)cc1 | > 3000 µM | inactive | – | – | – |
| O=Cc1ccc(O)cc1 [4-HYDROXYBENZALDEHYDE] | 1120 µM | – | 15% | – | – |
| O=Cc1ccc(O[C@@H]2O[C@@H]3CO[C@@H](c4ccccc4)O[C@H]3[C@@H](O)[C@H]2O)cc1 | 52 µM | – | 77% | Non-toxic | Non-toxic |
| CC(=O)OC[C@H]1O[C@@H](Oc2ccc(C=O)cc2)[C@H](OC(C)=O)[C@@H](OC(C)=O)[C@@H]1OC(C)=O | > 3000 µM | inactive | – | – | – |
| CC(=O)O[C@H]1[C@@H](OC(C)=O)[C@H](Oc2ccc(C=O)cc2)O[C@H](CO)[C@H]1OC(C)=O | > 3000 µM | inactive | – | – | – |
| O=Cc1ccc(O[C@@H]2O[C@H](CO)[C@@H](O)[C@H](O)[C@H]2O)cc1 | 940 µM | – | 30% | Non-toxic | Non-toxic |
| CC(=O)OC[C@H]1O[C@@H](O[C@H]2[C@H](OC(C)=O)[C@@H](OC(C)=O)[C@H](Oc3ccc(C=O)cc3)O[C@@H]2COC(C)=O)[C@H](OC(C)=O)[C@@H](OC(C)=O)[C@H]1OC(C)=O | > 3000 µM | – | 5% | – | – |
| OC[C@H]1O[C@@H](Oc2ccc(O)cc2)[C@H](O)[C@@H](O)[C@@H]1O | – | inactive | – | – | – |
| O=Cc1ccc(O[C@@H]2O[C@H](CO)[C@@H](O)[C@@H](O)[C@H]2O)cc1 [HELICIDE] | 2540 µM | – | 10% | – | – |
| O=Cc1ccc(O[C@@H]2OC[C@@H](O)[C@@H](O)[C@H]2O)cc1 | 280 µM | – | 42% | – | – |
| COP(=O)(OC)OC[C@H]1O[C@@H](Oc2ccc(C=O)cc2)[C@H](O)[C@H](O)[C@@H]1O | 430 µM | – | 24% | – | – |
| COc1ccc(/C=C/C(=O)O)cc1 | – | – | 22% | – | – |
